In ChEMBL document CHEMBL1126868, “Inhibitors of blood platelet cAMP phosphodiesterase. 4. Structural variation of the side-chain terminus of water-soluble 1,3-dihydro-2H-imidazo[4,5-b]quinolin-2-one derivatives” (J Med Chem, 1993):
Several values for one entry are separate records, joined by “and”; a condition that tells them apart may be missing. Identical values can stand only once.

Key:
Homo sapiens [1] = species on record: Homo sapiens; test: Inhibition of human platelet aggregation induced by ADP after 3 min incubation with platelet rich plasma; format: functional; details: 0.05 h
Summary of the method: (§1)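 Human platelet-rich plasma was preincubated with drug for 3 min (standard) or 15 min, then aggregation was induced with 5.86 μM ADP. Aggregation at a range of drug concentrations was compared with vehicle-treated controls, and IC50 was taken from dose-response curves. Values are single, duplicate or triplicate (with SD) determinations.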

Homo sapiens [2] = species on record: Homo sapiens; test: Inhibition of human platelet aggregation induced by ADP after 15 min incubation with platelet rich plasma; format: functional; details: 0.25 h; summary of the method: as §1
[3] = % metabolized in monkey S-9 after 2 hours (10 ug/ml); format: ADME; details: simiiformes, monkey S-9 fraction; read-out: Activity
Summary of the method: (§2)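 Monkey liver homogenised at 0 °C in 3 volumes isotonic KCl (0.05 M phosphate, pH 7.4), spun 9000g 30 min to give S-9. Triplicate incubations at 37 °C for 2 h with cofactor mix (glucose-6-phosphate, NADP, nicotinamide, MgCl2), final drug 1 or 10 μg/mL. Parent measured by fluorescence HPLC after MeOH protein precipitation; % metabolized = 100% minus % remaining at 2 h versus t=0.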

[4] = % metabolized in monkey S-9 after 2 hours (1 ug/ml); format: ADME; details: simiiformes, monkey S-9 fraction; read-out: Activity; summary of the method: as §2
Phosphodiesterase 3 [5] = target: T1, Phosphodiesterase 3 (Homo sapiens, UniProt Q14432+Q13370); test: Inhibition of human platelet aggregation cAMP PDE in vitro; format: functional
Summary of the method: (§3)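 Human platelet cAMP PDE assay run as in an earlier protocol, except that the [3H]adenosine product was resolved on DEAE Sephadex. Values are means of duplicate (deviation under 50% of mean) or triplicate determinations.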

[6] = Aqueous solubility; format: physicochemical; details: read-out: S
Summary of the method: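 A 10-mg sample was placed in 0.5 mL water and diluted stepwise up to 10 mL, or until it dissolved. Solubility is reported in mg/mL.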

[7] = half-life (t1/2 min); format: ADME; details: for T1/2: 2 h
Summary of the method: (§4)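 Same monkey liver S-9 incubation (37 °C, final drug 1 or 10 μg/mL, triplicate). Aliquots taken at 0, 15, 30, 60, 90 and 120 min, quenched with MeOH and analysed for parent by fluorescence HPLC peak height. Half-life = ln 2 divided by the slope of a least-squares linear regression of peak height against time.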

[8] = t1/2 (min); format: ADME; summary of the method: as §4
Phosphodiesterase 3 [9] = target: T1, Phosphodiesterase 3; test: Inhibition of human blood platelet c-AMP phosphodiesterase; format: functional; summary of the method: as §3
[10] = % metabolized in monkey S-9 after 2 hours (10 ug/mL); format: ADME; details: simiiformes, monkey S-9 fraction; read-out: Activity; summary of the method: as §2

Compound | IC50 (Homo sapiens [1]) [µM] | IC50 (Homo sapiens [2]) [µM] | metabolised at 2 h, 10 ug/ml [3] [%] | metabolised at 2 h, 1 ug/ml [4] [%] | IC50 (Phosphodiesterase 3 [5]) [µM] | solubility [6] [mg/mL] | half-life [7] [h] | half-life [8] [h] | IC50 (Phosphodiesterase 3 [9]) [µM] | metabolised at 2 h, 10 ug/mL [10] [%] | T1/2 [7]
Cl.O=C(NCCCOc1ccc2[nH]c3nc(O)nc-3cc2c1)N1CCN(CC2CCCCC2)CC1 | 0.072 | 0.018 | 23.6 | 58.5 | 0.00113 | > 20 |  |  |  |  | 
Cl.Oc1nc2cc3cc(OCCCc4nnnn4C4CCN(Cc5ccccc5)CC4)ccc3[nH]c-2n1 | 0.039 | 0.004 |  | 7.2 | 0.00084 | > 10 | 15.8 |  |  |  | 
Cl.O=S(=O)(CCCOc1ccc2[nH]c3nc(O)nc-3cc2c1)C1CCN(Cc2ccccc2)CC1 | 0.025 | 0.0064 | 9.6 | 25.2 | 0.00063 | > 10 |  |  |  |  | 
Cl.Oc1nc2cc3cc(OCCCc4nnnn4C4CCN(Cc5ccc(F)cc5)CC4)ccc3[nH]c-2n1 | 0.032 | 0.008 |  | 4.9 | 0.00103 | > 10 | 24.6 |  |  |  | 
CCC(CC)CN1CCC(n2nnnc2CCCOc2ccc3[nH]c4nc(O)nc-4cc3c2)CC1.Cl | 0.012 | 0.003 |  | 31.3 | 0.00081 | > 10 | 3.37 |  |  |  | 
Cl.Oc1nc2cc3cc(OCCCc4nnnn4C4CCN(CC5CCCCC5)CC4)ccc3[nH]c-2n1 | 0.016 | 0.003 |  | 22.9 | 0.00081 | > 10 | 5.13 |  |  |  | 
Cl.O=S(=O)(CCCOc1ccc2[nH]c3nc(O)nc-3cc2c1)C1CCN(Cc2ccc(F)cc2)CC1 | 0.02 | 0.0084 |  |  |  | > 10 |  | 2 | 0.001 | 53 | 
CCC(CC)CN1CCC(S(=O)(=O)CCCOc2ccc3[nH]c4nc(O)nc-4cc3c2)CC1.Cl | 0.039 | 0.009 | 22.4 | 17 | 0.00113 | < 10 | 6.08 |  |  |  | 7.05 h
Cl.O=S(=O)(CCCOc1ccc2[nH]c3nc(O)nc-3cc2c1)N1CCN(Cc2ccc(F)cc2)CC1 | 0.28 | 0.035 | 18 | 29.4 | 0.00496 | > 20 | 6.75 |  |  |  | 4.02 h
Cl.O=S(=O)(CCCOc1ccc2[nH]c3nc(O)nc-3cc2c1)N1CCN(Cc2ccccc2)CC1 | 0.13 | 0.06 | 21.2 | 67.7 | 0.00542 | > 20 |  |  |  |  | 
O=C(CCCOc1ccc2[nH]c3nc(O)nc-3cc2c1)N1CCN(CC2CCCCC2)CC1 |  |  | 21.7 | 40.6 |  |  |  |  |  |  | 5.55 h and 2.4 h
